Laboratory results as given in ChEMBL document CHEMBL1687858, “Natural and semisynthetic mammea-type isoprenylated dihydroxycoumarins uncouple cellular respiration” (J Nat Prod, 2011).
Calls of active or inactive are those of the source. The calls are words filed in the database; no cut-off is given here.

Columns and labels:
PC-3 [1] = assay: Antiproliferative activity against human PC3 cells after 48 hrs; type: functional, cell-based; details: PC-3, 48 h
Procedure, shortened: (§1)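 Tumor cells (T47D or PC-3, from ATCC) exposed 48 h to compounds at 0.31 to 20 μM, from DMSO stocks with final DMSO under 0.5%. EC50 and 95% CI derived from one experiment run in triplicate. Maximum inhibition set at 50% for T47D and 40% for PC-3.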

T47D [2] = assay: Antiproliferative activity against human T47D cells after 48 hrs; type: functional, cell-based; procedure, shortened: as §1
[3] = molecular target: T1, Hypoxia inducible factors; HIF-1-alpha, HIF-2-alpha (Homo sapiens, UniProt Q16665+Q99814); assay: Inhibition of 1,10-phenanthrolin-induced HIF1 activation in human T47D cells expressing pGL3 construct after 16 hrs by cell-based luciferase reporter assay
Procedure, shortened: (§2)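 T47D cells carrying an HIF-1 luciferase reporter, induced for 16 h either by hypoxia (1% O2) or by 10 μM 1,10-phenanthroline, with compounds over 0.31 to 20 μM. IC50 and 95% CI taken from one representative of two independent experiments, each run in triplicate.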

[4] = molecular target: T1, Hypoxia inducible factors; HIF-1-alpha, HIF-2-alpha; assay: Inhibition of hypoxia-induced HIF1 activation in human T47D cells expressing pGL3 construct after 16 hrs by cell-based luciferase reporter assay; procedure, shortened: as §2
T47D [5] = assay: Inhibition of hypoxia-induced VEGF protein secretion in human T47D cells at 3 uM after 16 hrs by ELISA; type: functional
Procedure, shortened: (§3)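 T47D cells held under hypoxia (1% O2, 16 h) with compound at 3 or 10 μM. VEGF in conditioned medium measured by ELISA and normalized to cellular protein. Normoxic and hypoxic medium controls included. Mean + SD from one experiment run in triplicate.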

T47D [6] = assay: Inhibition of hypoxia-induced VEGF protein secretion in human T47D cells after 16 hrs by ELISA; type: functional, cell-based; procedure, shortened: as §3
T47D [7] = assay: Effect on cellular respiration in human T47D cells assessed as decrease in oxygen consumption at 0.3 to 10 uM by cell-based reporter assay in presence of F0F1ATPase 1 uM inhibitor oligomycin; type: functional
T47D [8] = assay: Effect on cellular respiration in human T47D cells assessed as decrease in oxygen consumption at 10 uM by cell-based reporter assay; type: functional
Procedure, shortened: (§4)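 Oxygen consumption of T47D cells measured with compound at 0.3, 1, 3 and 10 μM. Reported as Relative Respiration Rate = 100 × (OCR compound / OCR untreated control) − 100. FCCP included as reference uncoupler. Mean + SD from three independent experiments.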

T47D [9] = assay: Effect on cellular respiration in human T47D cells assessed as oxygen consumption at 0.3 uM by cell-based reporter assay; type: functional; procedure, shortened: as §4
T47D [10] = assay: Effect on cellular respiration in human T47D cells assessed as increase in state 4 respiration at 0.3 to 3 uM by cell-based reporter assay; type: functional
Procedure, shortened: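 Respiring T47D cells given oligomycin (1 μM) to set state 4 respiration, then compound or FCCP added at 0.3, 1 and 3 μM. Reported as Respiration Index = OCR (oligomycin + compound) / OCR (oligomycin).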

PC-3 [11] = assay: Antiproliferative activity against human PC3 cells assessed as cell viability at 20 uM; type: functional; details: read-out: Activity
T47D [12] = assay: Cytostatic effect against human T47D cells assessed as cell growth inhibition at 20 uM after 48 hrs; type: functional; design: scale not given: the % may be the effect or the level left
T47D [13] = assay: Inhibition of hypoxia-induced VEGF protein secretion in human T47D cells upto 10 uM after 16 hrs by ELISA; type: functional; procedure, shortened: as §3

Row | IC50 (PC-3 [1]) | IC50 (T47D [2]) | IC50 [3] | IC50 [4] | SMILES | inhibition (T47D [5]) | inhibition (T47D [6]) | Activity (T47D [7]) | Activity (T47D [8]) | Activity (T47D [9]) | Activity (T47D [10]) | viability at 20 µM (PC-3 [11]) | Activity (T47D [12]) | Activity (T47D [13])
1 | 2.27 µM | 1.32 µM | 1.28 µM | 2.2 µM | CCCc1cc(=O)oc2c(C(=O)CC(C)C)c(O)c(CC=C(C)C)c(O)c12 | inactive | Dose-dependent effect | Active | Active | inactive | Active | – | – | –
2 | 7.03 µM | 3.62 µM | 9.56 µM | 9.4 µM | CCCc1cc(=O)oc2c(CC=C(C)C)c(O)c(C(=O)CC(C)C)c(O)c12 | – | – | – | – | – | – | – | – | –
3 | > 20 µM | 4.67 µM | 15.7 µM | 5.91 µM | CCCC[C@H](OC)c1cc(=O)oc2c(CC(=O)[C@@H](C)CC)c(OC)c(CC=C(C)C)c(OC)c12 | – | – | – | – | – | – | – | – | –
4 | > 20 µM | 6.95 µM | 18.4 µM | 13.2 µM | CCCC[C@H](OC)c1cc(=O)oc2c(C(=O)[C@@H](C)CC)c(OC)c(CC=C(C)C)c(OC)c12 | – | – | – | – | – | – | – | – | –
5 | 1.17 µM | 0.73 µM | 1.06 µM | 0.83 µM | CCCC[C@H](OC(C)=O)c1cc(=O)oc2c(C(=O)[C@@H](C)CC)c(OC(C)=O)c(CC=C(C)C)c(OC(C)=O)c12 | – | – | Active | Active | inactive | Non-toxic | 65% | 82% | –
6 | 3.36 µM | 3.13 µM | 4.12 µM | 4.19 µM | CCCCCc1cc(=O)oc2c(CC=C(C)C)c(O)c(C(=O)CC(C)C)c(O)c12 | – | – | – | – | – | – | – | – | –
7 | 1.88 µM | 1.36 µM | 2.71 µM | 2.76 µM | CCCCCc1cc(=O)oc2c(C(=O)CC(C)C)c(O)c(CC=C(C)C)c(O)c12 | – | Dose-dependent effect | Active | Active | inactive | Active | – | – | –
8 | 5.26 µM | 4.01 µM | 5.96 µM | 6.76 µM | CC[C@H](C)C(=O)c1c(O)c(CC=C(C)C)c(O)c2c(-c3ccccc3)cc(=O)oc12 | – | – | – | – | – | – | – | – | –
9 | 1.14 µM | 0.91 µM | 1.81 µM | 1.72 µM | CCCC[C@H](O)c1cc(=O)oc2c(C(=O)CC(C)C)c(O)c(CC=C(C)C)c(O)c12 | – | – | – | – | – | – | – | – | –
10 | 4.18 µM | 3.57 µM | 5.31 µM | 5.7 µM | CCCCCc1cc(=O)oc2c(CC=C(C)C)c(O)c(C(=O)[C@H](C)CC)c(O)c12 [MAMMEA C/AB] | – | – | – | – | – | – | – | – | –
11 | 3.82 µM | 2.88 µM | 4.82 µM | 4.63 µM | CC[C@H](C)C(=O)c1c(O)c(CC=C(C)C)c2oc(=O)cc(-c3ccccc3)c2c1O | – | – | – | – | – | – | – | – | –
12 | 6.41 µM | 4.54 µM | 6.5 µM | 6.31 µM | CCCC[C@H](O)c1cc(=O)oc2c(C(=O)[C@@H](C)CC)c(OC)c(CC=C(C)C)c(OC)c12 | Active | Dose-dependent effect | Active | Active | inactive | Non-toxic | 93% | 91% | –
13 | 6.05 µM | 3.22 µM | 3.25 µM | 5.04 µM | CCCc1cc(=O)oc2c(C(=O)[C@@H](C)CC)c(O)c(CC=C(C)C)c(O)c12 | – | – | – | – | – | – | – | – | –
14 | 2.18 µM | 1.57 µM | 3.73 µM | 3.23 µM | CC(C)=CCc1c(O)c(C(=O)CC(C)C)c2oc(=O)cc(-c3ccccc3)c2c1O [ISOMAMMEISIN] | – | Dose-dependent effect | Active | Active | inactive | Active | – | – | –
15 | 10.5 µM | 5.52 µM | 8.21 µM | 9.96 µM | CCCc1cc(=O)oc2c(CC=C(C)C)c(O)c(C(=O)[C@H](C)CC)c(O)c12 | – | – | Active | Active | inactive | Active | – | – | 1 µM
16 | 1.16 µM | 0.97 µM | 1.68 µM | 2.06 µM | CCCC[C@H](OC(C)=O)c1cc(=O)oc2c(C(=O)[C@@H](C)CC)c(O)c(CC=C(C)C)c(OC(C)=O)c12 | – | – | – | – | – | – | – | – | –
17 | 10.6 µM | 6.18 µM | 11.3 µM | 7.42 µM | CCCC[C@H](O)c1cc(=O)oc2c(CC(=O)[C@@H](C)CC)c(OC)c(CC=C(C)C)c(OC)c12 | – | – | – | – | – | – | – | – | –
18 | 2.09 µM | 1.36 µM | 2.3 µM | 2.23 µM | CCCC[C@H](O)c1cc(=O)oc2c(C(=O)[C@@H](C)CC)c(O)c(CC=C(C)C)c(O)c12 | inactive | Dose-dependent effect | Active | Active | inactive | Active | – | – | –
19 | 2.19 µM | 1.56 µM | 3.4 µM | 3.73 µM | CCCCCc1cc(=O)oc2c(C(=O)[C@@H](C)CC)c(O)c(CC=C(C)C)c(O)c12 | – | – | – | – | – | – | – | – | –
20 | 6.41 µM | 4.72 µM | 5.47 µM | 5.11 µM | CCCC[C@H](OC(C)=O)c1cc(=O)oc2c(C(=O)[C@@H](C)CC)c(OC(C)=O)c(CC=C(C)C)c(O)c12 | – | – | – | – | – | – | – | – | –

Row | SMILES | IC50 (PC-3 [1]) | IC50 (T47D [2]) | IC50 [3] | IC50 [4] | inhibition (T47D [5]) | inhibition (T47D [6]) | Activity (T47D [7]) | Activity (T47D [8]) | Activity (T47D [9]) | Activity (T47D [10]) | viability at 20 µM (PC-3 [11]) | Activity (T47D [12]) | Activity (T47D [13])
21 | CC(C)=CCc1c(O)c(C(=O)CC(C)C)c(O)c2c(-c3ccccc3)cc(=O)oc12 [MAMMEISIN] | 5.31 µM | 4.28 µM | 3.71 µM | 4.44 µM | – | – | – | – | – | – | – | – | –
